Source: PubChem BioAssay (Johns Hopkins Ion Channel Center)
Only some compounds are listed: those with a hit (about 3.1% of all), similar ones and a draw of the others.
KCNQ1 block: inhibitors of human KCNQ1 channel, primary screen, cell-based, thallium flux, high-throughput; Potassium voltage-gated channel subfamily KQT member 1 (Homo sapiens), P51787; CHO-K1 KCNQ1, FluxOR thallium flux fluorescence; stronger effect = higher value; B-score at 10 µM; 1.3% of 310,000 active; AID 2642, 2010;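 active = compounds whose thallium flux B-score, printed positive for inhibition, exceeds three library SD while starting fluorescence stays within three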;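 note: channel opened by potassium depolarization with thallium stimulus after 20 min compound exposure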
KCNK9 block: KCNK9 potassium channel inhibitors, primary screen, HEK293 cells, thallium flux | FluxOR thallium flux fluorescence; stronger effect = lower value | B-score at 10 µM | 1.2% of 310,000 active | AID 488922, 2010;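 active = ratio B-score over 3 SD below the library mean, with starting fluorescence within 5 SD of its mean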;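 note: negative B-score means less thallium flux so channel inhibition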
KCNK3 inh: human KCNK3 channel inhibitors, primary screen, CHO cells, FluxOR thallium flux, B-score; Potassium channel subfamily K member 3 (Homo sapiens), O14649; FluxOR fluorescence; stronger effect = lower value; B-score at 10 µM; 0.84% of 340,000 active;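 active = B-score under library mean minus 4 SD, starting fluorescence ratio at most library mean plus 5 SD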;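 note: more negative B-score means stronger inhibition of thallium flux through KCNK3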
hERG protect: hERG rescue from dofetilide block, primary screen, cell-based, CHO-hERG, FluxOR thallium flux, dofetilide IC70 | Voltage-gated inwardly rectifying potassium channel KCNH2 (Homo sapiens), Q12809 | dofetilide IC70 present | activation (rescue from dofetilide block), less the hit threshold, % at 10 µM | 0.51% of 310,000 active | AID 1511, 2009;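 active = activation above the mean of controls blocked by dofetilide plus 5 SD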;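 note: thallium influx through hERG after potassium depolarization seen as dye fluorescence rise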
KCNQ1 act: potentiators or activators of KCNQ1 channel, primary screen, cell-based, thallium flux, high-throughput; AID 2648, 2010; 0.35% of 310,000 active; CHO-K1 KCNQ1, thallium flux FluxOR fluorescence; stronger effect = higher value; Potassium voltage-gated channel subfamily KQT member 1 (Homo sapiens), P51787; B-score at 10 µM;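 active = fluorescence ratio B-score, a plate-corrected score, at least three library SD, with initial intensity B-score within 5 SD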
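Assay system: CHO-K1 cells stably expressing KCNQ1. Medium: assay buffer for compound exposure, DMSO matched across wells. Timing: 37 °C overnight plating, 90-min dark dye load, 20-min compound pretreatment. Signal: kinetic FluxOR fluorescence, 10 s baseline plus 110 s post-stimulus.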
* hit, by the source's call; i = inactive; / = no result given.

SMILES	KCNQ1 block	KCNK9 block	KCNK3 inh	hERG protect	KCNQ1 act
O=C(c1cccc(S(=O)(=O)N2CCc3ccccc32)c1)N1CCN(c2ccccc2)CC1	/	/	-8.87*	/	/
O=C(Cn1c(COc2ccccc2)nc2ccccc21)Nc1cccc(Cl)c1	i	i	i	6.2*	i
Cc1ccc2c(C(=O)CCl)c(C)[nH]c2c1	i	i	i	-11.9	i
COc1cc(CNCCc2ccccc2)cc(Br)c1OCC(=O)Nc1ccccc1C	9*	i	i	-32.5	i
O=C(CSc1nnc(C2CC2)n1Cc1ccccc1)N1CCNC1=O	/	/	i	/	/
O=C1/C(=C/c2cccc(O)c2)SC(=S)N1CC1CCCO1 (stereo not drawn)	i	i	i	-5.2	i
CCCOC1CCCN(Cc2nc(-c3cnccn3)no2)C1 (stereo not drawn)	i	i	i	-17.4	i
C=COCCNC(=S)Nc1cccc(Cl)c1	i	i	i	-4.5	i
CC(=O)Nc1ccc(S(=O)(=O)N2CCC(C(=O)O)CC2)cc1	i	i	i	0.2	10*
CSc1ccccc1C(=O)NCCCn1ccnc1	i	i	i	-1.8	i
C[C@@H](OC(=O)N1CCCCC1)[C@H]1O[C@]2(C)CCCC[C@H]1O2	/	/	i	/	/
Cc1ccc2c(c1)C1CN(C)CCC1N2C(=S)NC(=O)c1ccc(Br)cc1 (stereo not drawn)	i	i	i	-1.6	22*
Cc1onc(-c2ccccc2Cl)c1C(=O)Nc1ccccc1O	i	i	i	-0.2	i
CCOc1ccc(NC(=O)CC2CC(C)(C)OC2=O)cc1 (stereo not drawn)	i	i	i	-3.7	i
CCOc1ccccc1NC(=O)NC1CC2CCCC(C1)N2Cc1nnnn1CCc1ccccc1 (stereo not drawn)	i	i	-9.14*	-7.3	i
O=C1C(Cl)=C(NCc2cccnc2)C(=O)c2ccccc21	9*	i	i	-16.9	i
COc1cccc(N2CCN(CC(=O)NC(=O)NCc3ccco3)CC2)c1	i	i	i	10.0*	i
CC(=O)n1cc(N(C(=O)CCl)c2ccc([N+](=O)[O-])cc2)c2ccccc21	7*	i	i	-13.3	i
Cc1cccc(C(=O)NC(C(=O)Nc2ccc(S(=O)(=O)Nc3nccs3)cc2)C(C)C)c1 (stereo not drawn)	/	/	i	/	/
COC(=O)c1sc(-c2cccs2)cc1N	i	i	i	-2.7	i
COC(C(=O)N/N=C(\C)c1ccc(O)cc1)c1ccccc1 (stereo not drawn)	i	i	i	5.1*	i
O=S(=O)(NCC(c1ccco1)N1CCN(c2ccccc2F)CC1)c1ccccc1 (stereo not drawn)	i	-6.87*	i	-11.5	i
CCc1c(C)sc(NC(=O)CN2CCN(C(=O)c3ccco3)CC2)c1C(=O)OC	i	i	i	1.1	22*
CC(=O)Nc1ccc(NC(=O)c2c(C)nn(Cc3ccccc3Cl)c2C)cc1	i	i	i	-6.0	i
CC(C)N(Cc1ccccc1)C(=O)CN1c2cccc3cccc(c23)S1(=O)=O	/	/	-9.99*	/	/
SMILES	KCNQ1 block	KCNK9 block	KCNK3 inh	hERG protect	KCNQ1 act
S=c1[nH]c(-c2ccc(Cl)cc2)cs1	i	i	i	86.6*	17*
O=C(CNC(=O)c1ccc(Br)o1)NCc1ccc(F)cc1	i	i	i	-5.7	i
Cc1ccnc(NC(=O)CNC(=O)c2ccc3c(c2)OCO3)c1	i	i	i	-5.7	15*
COc1ccc(Cl)cc1NC(=S)Nc1cccnc1	i	i	i	-3.5	i
Cc1ccc(O)c(C(=O)CC(=O)c2cccc(F)c2)c1	i	i	i	-1.2	27*
O/N=C/c1cc(Br)ccc1OCc1ccc(F)cc1	i	i	i	-6.2	i
COc1ccc(OC)c(NC(=O)C(=O)NNC(=O)COc2ccc(Br)cc2C)c1	i	i	i	103.9*	66*
COc1cc(-c2c(NC(=O)c3ccco3)oc3ccccc3c2=O)cc(OC)c1OC	i	i	i	-3.5	i
NC(=O)c1sc2nc(N3CCCCC3)c3c(c2c1N)CCCC3	i	i	i	-19.8	i
Cc1ccc(C(=O)CC(=O)COc2ccc(Cl)cc2C)cc1	i	i	i	-3.3	7*
O[C@@H]1CN(Cc2ccc(-n3cccn3)cc2)CC[C@H]1N1CCN(c2ccccc2F)CC1	i	i	i	-15.8	i
CC(=O)N1CCN(c2ccccc2NC(=O)COc2cc(C)ccc2C(C)C)CC1	6*	i	i	-23.8	i
CN(/N=C/c1cc([N+](=O)[O-])ccc1O)c1ccccc1	i	i	i	-3.9	i
Cc1csc(NC(=O)CSc2nnc(-c3ccoc3C)n2Cc2ccco2)n1	i	i	i	-2.7	i
CN1CCN(c2ncc(CN3C(=O)c4ccccc4C3=O)s2)CC1	i	i	i	5.9*	i
CC(CNC(=O)COc1ccccc1)OC(=O)Nc1ccc(Cl)c(Cl)c1 (stereo not drawn)	i	i	i	-22.7	9*
CCN(CC)CCN(C(=O)c1ccc2c(c1)CCCC2)c1nc2ccc(OC)cc2s1	12*	i	i	-29.3	i
COc1ccc(C(=O)N/C(=C\c2cccc3ccccc23)C(=O)N2CCN(C)CC2)cc1OC	i	i	i	9.7*	i
CCOP(=O)(OCC)c1nc(-c2ccc(F)cc2)oc1NCc1ccccc1	i	-6.63*	i	-11.3	i
COc1cccc(-n2nc(C(=O)O)c3ccccc3c2=O)c1	i	i	i	6.5*	i
CCC(C(=O)Nc1ccc2c(c1)OCCO2)n1c(=O)[nH]c2ccccc2c1=O (stereo not drawn)	i	i	i	-8.8	i
CCN(CC)c1ccc(/C=C/c2nc3ccccc3s2)cc1	8*	i	/	-8.2	i
